Active and inactive are the calls of the source. The rule behind the calls is not given here.
Test system: SK-MEL
Experiment: Cytotoxicity against human malignant melanoma cell line SK-MEL; NA= not active
Type: functional, cell-based
Outline: (§1)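 SK-MEL human malignant melanoma cells, 25,000 per well, were exposed to compound solutions for 72 h. Viable cells were counted by neutral red uptake: cells were washed with saline, incubated 1.5 h in 0.17% neutral red in serum-free RPMI, then washed again to remove extracellular dye.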

For `COC(=O)c1ccc(/C=C/[C@H]2CCCC3C(C)(C)[C@@H](O)CC[C@@]32C)cc1` (stereo partly specified), the IC50 was “Not Active”.

Test system: not listed separately
Experiment: In vitro therapeutic index (IC50 cytotoxicity/ IC50 complement inhibition) was determined; ND=not active
Type: functional

In the case of `COc1ccc(CO[C@H]2CC[C@]3(C)CC(Cc4ccc(C(=O)O)cc4)CCC3C2(C)C)cc1` (single isomer, unassigned), the TI is reported as “inactive”.

Test system: SK-MEL
Experiment: Cytotoxicity against human malignant melanoma cell line SK-MEL
Type: functional, cell-based
Outline: as §1

Going from `CC1(C)C2CCC[C@H](/C=C/c3ccccc3C#N)[C@@]2(C)CC[C@@H]1O` (stereo partly specified) to `CC1(C)C2CCC[C@H](/C=C/c3ccccc3C(=O)O)[C@@]2(C)CC[C@@H]1O` (stereo partly specified), the IC50 rises from 155 µM to 380 µM (2.5-fold). The first is the more potent here.

`COc1ccc(CO[C@H]2CC[C@]3(C)CC(Cc4cccc(C(=O)O)c4)CCC3C2(C)C)cc1` (single isomer, unassigned) and `COc1ccc(CO[C@H]2CC[C@]3(C)CC(Cc4ccc(C(=O)O)cc4)CCC3C2(C)C)cc1` (single isomer, unassigned) are within 1.5-fold of each other in IC50: 180 µM for the first, 200 µM for the second.

`CC1(C)C2CC[C@@H](Cc3ccccc3C(=O)O)C[C@@]2(C)CC[C@@H]1O` (stereo partly specified) and `CC1(C)C2CCC(Cc3cccc(C(=O)O)c3)C[C@@]2(C)CC[C@@H]1O` (single isomer, unassigned) are within 1.5-fold of each other in IC50: 484 µM for the first, 333 µM for the second.

`CC1(C)C2CCC[C@H](/C=C/c3ccc(C(=O)O)cc3)[C@@]2(C)CC[C@@H]1O` (stereo partly specified) and `CC1(C)C2CCC[C@H](/C=C/c3cccc(C(=O)O)c3)[C@@]2(C)CC[C@@H]1O` (stereo partly specified) are within 1.5-fold of each other in IC50: 380 µM for the first, 269 µM for the second.

Compared with `CC1(C)C2CCC(Cc3ccc(C(=O)O)cc3)C[C@@]2(C)CC[C@@H]1O` (single isomer, unassigned), `COc1ccc(CO[C@H]2CC[C@]3(C)C[C@H](Cc4ccccc4C(=O)O)CCC3C2(C)C)cc1` (stereo partly specified) is 2.3-fold lower in IC50: 378 µM for the first, 166 µM for the second. The second is the more potent here.

Test system: not listed separately
Experiment: In vitro therapeutic index (IC50 cytotoxicity/ IC50 complement inhibition) was determined
Type: functional

Going from `COc1ccc(CO[C@H]2CC[C@]3(C)CC(Cc4cccc(C(=O)O)c4)CCC3C2(C)C)cc1` (single isomer, unassigned) to `CC1(C)C2CCC(Cc3cccc(C(=O)O)c3)C[C@@]2(C)CC[C@@H]1O` (single isomer, unassigned), the TI rises from 0.4 to 0.6.

First: CC1(C)C2CC[C@@H](Cc3ccccc3C(=O)O)C[C@@]2(C)CC[C@@H]1O (stereo partly specified)
Second: CC1(C)C2CCC(Cc3ccc(C(=O)O)cc3)C[C@@]2(C)CC[C@@H]1O (single isomer, unassigned)
The TI of the first is higher: 0.8 for the first, 0.6 for the second.

First: CC1(C)C2CCC[C@H](/C=C/c3ccc(C(=O)O)cc3)[C@@]2(C)CC[C@@H]1O (stereo partly specified)
Second: CC1(C)C2CCC[C@H](/C=C/c3cccc(C(=O)O)c3)[C@@]2(C)CC[C@@H]1O (stereo partly specified)
The TI of the first is higher: 0.6 for the first, 0.5 for the second.

Going from `CC1(C)CC[C@]2(C(=O)O)CC[C@]3(C)C(=CC[C@@H]4[C@@]5(C)CC[C@H](O)C(C)(C)[C@@H]5CC[C@]43C)[C@@H]2C1` [OLEANOLIC_ACID] to `CC1(C)C2CCC[C@H](/C=C/c3ccccc3C(=O)O)[C@@]2(C)CC[C@@H]1O` (stereo partly specified), the TI falls from 1.55 to 0.6.

Species on record: Homo sapiens
Experiment: In vitro concentration required to inhibit classical pathway complement induced hemolysis in human
Type: functional
Outline: (§2)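 Classical pathway complement inhibition was tested in vitro; IC50 values are means of three experiments with standard deviation.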

`COc1ccc(CO[C@H]2CC[C@]3(C)CC(Cc4cccc(C(=O)O)c4)CCC3C2(C)C)cc1` (single isomer, unassigned) and `CC1(C)C2CCC(Cc3cccc(C(=O)O)c3)C[C@@]2(C)CC[C@@H]1O` (single isomer, unassigned) are within 1.5-fold of each other in IC50: 488 µM for the first, 601 µM for the second.

`CC1(C)C2CC[C@@H](Cc3ccccc3C(=O)O)C[C@@]2(C)CC[C@@H]1O` (stereo partly specified) and `CC1(C)C2CCC(Cc3ccc(C(=O)O)cc3)C[C@@]2(C)CC[C@@H]1O` (single isomer, unassigned) are within 1.5-fold of each other in IC50: 616 µM for the first, 610 µM for the second.

`CC1(C)C2CCC[C@H](/C=C/c3ccc(C(=O)O)cc3)[C@@]2(C)CC[C@@H]1O` (stereo partly specified) and `CC1(C)C2CCC[C@H](/C=C/c3cccc(C(=O)O)c3)[C@@]2(C)CC[C@@H]1O` (stereo partly specified) are within 1.5-fold of each other in IC50: 623 µM for the first, 550 µM for the second.

`CC1(C)C2CCC[C@H](/C=C/c3ccccc3C(=O)O)[C@@]2(C)CC[C@@H]1O` (stereo partly specified) showed an IC50 of 633 µM.

Species on record: Homo sapiens
Experiment: In vitro concentration required to inhibit classical pathway complement induced hemolysis in human; NA= not active
Type: functional
Outline: as §2

With `CC1(C)C2CCC[C@H](/C=C/c3ccccc3C#N)[C@@]2(C)CC[C@@H]1O` (stereo partly specified) the IC50 was “Not Active”.
In the case of `COC(=O)c1ccc(/C=C/[C@H]2CCCC3C(C)(C)[C@@H](O)CC[C@@]32C)cc1` (stereo partly specified), the IC50 is reported as “Not Active”.
For `COc1ccc(CO[C@H]2CC[C@]3(C)CC(Cc4ccc(C(=O)O)cc4)CCC3C2(C)C)cc1` (single isomer, unassigned), the IC50 was “Not Active”.
With `COc1ccc(CO[C@H]2CC[C@]3(C)C[C@H](Cc4ccccc4C(=O)O)CCC3C2(C)C)cc1` (stereo partly specified) the IC50 was “Not Active”.
